SR-BI DiI-HDL act – SR-BI HDL lipid transfer activation; AID 504775; CHO ldlA[mSR-BI] cells, DiI-HDL uptake fluorescence, 3 h; 100 = double the neutral-control signal; activation, % at 12.5 µM; 320,000 tested, 0.096% active;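 active = mean replicate activation of at least 60% and every replicate at or above 60%; inconclusive = mean or all-replicate condition met, but not both; inactive = mean below 60% and not all replicates reaching 60%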;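 note: 0% = median plate neutral-control signal and 100% = twice that signal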
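system = CHO ldlA[mSR-BI] cells, LDL receptor-null, SR-BI overexpressing | medium = Ham's F12 with 0.5% BSA, HEPES 25 mM, pH 7.4 | probe or stimulus = DiI-HDL 10 µg/mL | compound dosing = single-point compound dose | incubation = compound exposure 3 h, 37 °C | technique = DiI fluorescence, bottom read | read-out = cell-associated DiI fluorescence as measure of HDL uptake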
RAD54 branch – RAD54 (human) branch migration inhibition | Q92698 | RAD54 Holliday junction branch migration, FAM/BHQ fluorescence | inhibition, % at 10.4 µM | 360,000 tested, 0.14% active | AID 602329;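 active = mean normalized replicate activity at least 40 and at least half of replicates scoring 40 or more; inconclusive = only one of the two criteria met; inactive = mean below 40 and under half of replicates reaching 40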;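 note: 0% = median of neutral control wells and 100% = median of positive control wells; inhibitors cause a drop in the FAM fluorescence signal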
SR-BI DiI inh – mouse SR-BI HDL lipid transfer inhibition. ldlA[mSR-BI] CHO cells, DiI-HDL uptake fluorescence, 3 h. inhibition, % at 12.5 µM. Q61009. 320,000 tested, 0.96% active;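 active = mean replicate inhibition of at least 70% and a set share of replicates each scoring 70 or more; inconclusive = meets just one of the two criteria; inactive = fails both criteria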;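 note: 0% = median of neutral control wells and 100% = median of positive control wells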
Target sequence (Q61009 whole entry, looked up): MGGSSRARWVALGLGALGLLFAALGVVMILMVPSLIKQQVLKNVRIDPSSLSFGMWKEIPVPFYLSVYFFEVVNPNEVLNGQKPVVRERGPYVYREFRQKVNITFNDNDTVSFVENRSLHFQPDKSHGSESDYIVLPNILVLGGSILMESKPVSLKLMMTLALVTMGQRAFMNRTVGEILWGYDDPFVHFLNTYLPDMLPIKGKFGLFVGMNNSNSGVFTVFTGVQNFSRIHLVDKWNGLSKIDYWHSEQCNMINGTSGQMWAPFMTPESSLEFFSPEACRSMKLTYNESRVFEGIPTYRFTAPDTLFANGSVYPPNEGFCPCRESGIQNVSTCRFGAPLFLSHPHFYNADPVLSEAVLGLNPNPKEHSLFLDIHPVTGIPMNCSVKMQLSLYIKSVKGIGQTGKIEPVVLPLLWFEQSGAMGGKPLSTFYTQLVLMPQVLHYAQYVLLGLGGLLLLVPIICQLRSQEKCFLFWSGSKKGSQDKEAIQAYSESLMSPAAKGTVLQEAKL
dFosB act – mouse delta FosB homodimer activation | purified delta FosB, TAMRA-CDK5 oligo fluorescence polarization; percent of positive-control signal above neutral wells | activation, % at 25 µM | 340,000 tested, 0.99% active | AID 493131;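 active = mean activation above about 17%, with every replicate also reaching it, limit read from the data, passing the limit was not always enough; inconclusive = only one of the two conditions met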
S100A4 inh HTS – blocks human S100A4 binding to myosin IIA peptide. P26447. S100A4/TAMRA-MyoIIA peptide fluorescence polarization. inhibition, % at 10.7 µM. 360,000 tested, 0.14% active. AID 652163;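 active = mean inhibition of at least 70% across replicates, with every replicate also reaching that level; inconclusive = mean inhibition reaches 70% but some replicates fall short; inactive = mean inhibition below 70%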
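Test system: S100A4 monomer protein; Medium: HEPES pH 7.2 with CaCl2, KCl, NaCl, DTT, Triton; Probe or stimulus: TAMRA-labelled myosin IIA heavy-chain peptide probe, 5 nM; Doses: one dose per compound; Times: polarization read 5 min after assay mix addition, stable 5–60 min; Benchmarks: neutral control DMSO, positive control TFP.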
PvdQ inh – blocks Pseudomonas aeruginosa PvdQ acylase activity; purified PvdQ acylase, fluorescence plate reader; inhibition, % at 10 µM; 340,000 tested, 0.063% active; in the data active = inhibition above about 30%, passing the limit was not always enough; inconclusive = no clear call, values can overlap the other calls;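 note: 0% = vehicle neutral wells and 100% = reference inhibitor wells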
Active calls of the source: *; ? = inconclusive; nt = no result shown. Only some compounds are listed: those with a hit (about 1.6% of all), similar ones and a draw of the others.

SMILES | SR-BI DiI-HDL act | RAD54 branch | SR-BI DiI inh | dFosB act | S100A4 inh HTS | PvdQ inh
C/C(=N\NC(N)=S)c1ccc2c(c1)OCCO2 | -76 | nt | 76* | -4 | -1 | -14
COc1ccc(NC(=O)Nc2ccc3c(c2)C(=O)N([C@H](C)CO)C[C@H](C)[C@H](CN(C)Cc2ccc(C(F)(F)F)cc2)OCCCC[C@H](C)O3)cc1 | nt | -1 | nt | nt | 157* | nt
O=C(c1cccc(F)c1)N1CC[C@@H]2[C@H](CO)Nc3ccc(-c4ccc(F)cc4)cc3[C@@H]21 | nt | -2 | nt | nt | -10 | nt
COc1ccc(S(=O)(=O)N2CCC(C)CC2)cc1OC | -76 | -7 | 76* | 3 | 33 | -10
CCCNC(=O)N1C[C@H](C)[C@H](OC)CN(C)C(=O)c2ccc(NC(=O)C3CCC3)cc2OC[C@H]1C | nt | 5 | nt | nt | -45 | nt
O=C1/C(=C\c2cccc(O)c2O)SC(=S)N1Cc1ccccc1 | -133 | -5 | 133* | -4 | 2 | -13
Cc1cccc(Nc2nc(N)c([N+](=O)[O-])c(N3CCN(C)CC3)n2)c1 | -5 | 9 | 5 | -3 | nt | 12
O=C(N/N=C/c1cccnc1)c1ccc(Cl)c(Cl)c1 | -18 | nt | 18 | -7 | -2 | -8
O=C(NCC(c1cccs1)N1CCOCC1)c1cc(-c2ccc(F)cc2)nc2ccccc12 (stereo unspecified) | -84 | nt | 84* | -23 | -6 | -3
O=C(Cn1nnc(-c2ccccc2F)n1)NCCc1ccccc1 | -4 | -6 | 4 | -13 | 0 | -8
Cc1ccc(-c2csc(=Nc3cccnc3)n2CCCn2ccnc2)cc1C | -29 | nt | 29 | -2 | -4 | 1
Cc1cc(C)cc(-n2c(C)cc(/C=N\NC(=O)COc3cccc4cccnc34)c2C)c1 | -76 | 0 | 76* | -10 | -5 | 0
Cc1ccc(-c2nc(NC(=O)c3nn(C)cc3[N+](=O)[O-])sc2C)cc1C | -74 | 0 | 74* | 6 | -3 | -15
O=C(COc1ccc(C(=O)c2ccccc2)cc1)NC1CCCCC1 | 69* | -7 | -69 | -2 | -4 | 1
CCC(=O)N(C)C[C@H]1Oc2cc(-c3ccccc3OC)ccc2S(=O)(=O)N([C@H](C)CO)C[C@@H]1C | nt | 8 | nt | nt | 2 | nt
CCNC(=S)Nc1cc2oc3ccccc3c2cc1OC | -84 | 3 | 84* | -6 | 1 | -5
O=C(CC12CC3CC(CC(C3)C1)C2)NCc1ccc(F)cc1 | -83 | -1 | 83* | -9 | -1 | -17
COc1cc2c(cc1NC(=O)C1CCCO1)oc1ccccc12 (stereo unspecified) | -76 | 0 | 76* | 5 | nt | -8
O=C(NN=Cc1ccccc1O)c1cccc([N+](=O)[O-])c1 | -129 | -3 | 129* | 14 | -3 | -11
O=C(NCC1CC1)[C@H]1N[C@H]2c3ccc(-c4ccccc4F)c(=O)n3C[C@H]2[C@@H]1CO | nt | -6 | nt | nt | -5 | nt
Cc1ccc2nc(-c3ccc4c(c3)OCCO4)cn2c1 | -11 | -1 | 11 | -10 | -3 | 91*
C[C@@H]1CN([C@@H](C)CO)C(=O)c2cc(C#Cc3cccnc3)cnc2O[C@H]1CN(C)Cc1ccccc1 | nt | 5 | nt | nt | 1 | nt
CCC(=O)N1[C@@H]2c3ccc(-c4ccncc4)c(=O)n3C[C@@H]2[C@@H](CO)[C@@H]1C(=O)Nc1ccccc1 | nt | -1 | nt | nt | 4 | nt
N#CC(C#N)=CC1=C2OC(c3ccccc3)=CC(c3ccccc3)=C2CCC1 | -116 | 8 | 116* | -4 | nt | -4
O=[N+]([O-])c1cccc(-c2csc(N/N=C/c3cccc(O)c3)n2)c1 | -101 | nt | 101* | -8 | 1 | 7
C[C@@H]1CN([C@H](C)CO)C(=O)c2cc(NC(=O)Nc3ccc(C(F)(F)F)cc3)ccc2O[C@@H]1CN(C)C(=O)Nc1ccc(C(F)(F)F)cc1 | nt | 6 | nt | nt | 106* | nt
Cc1nnc(-c2ccc(N3CCOCC3)c([N+](=O)[O-])c2)o1 | -20 | 0 | 20 | 8 | nt | 2
CO[C@@H]1CN(C)C(=O)c2ccc(NC(=O)c3ccc4c(c3)OCO4)cc2OC[C@@H](C)N(CCC(F)(F)F)C[C@@H]1C | nt | -5 | nt | nt | -10 | nt
C[C@@H]1CN([C@@H](C)CO)C(=O)c2cc(Br)cnc2O[C@H]1CN(C)Cc1ccncc1 | nt | -5 | nt | nt | 9 | nt
C[C@@H]1CCCCO[C@H](CN(C)CC2CCCCC2)[C@@H](C)CN([C@H](C)CO)C(=O)c2cc(NC(=O)Nc3ccc4c(c3)OCO4)ccc2O1 | nt | 2 | nt | nt | 4 | nt
